# ChEMBL document CHEMBL1155297, “Synthesis, antimicrobial and antioxidant activities of substituted pyrazoles, isoxazoles, pyrimidine and thioxopyrimidine derivatives” (2009)
# Test system: Bacillus subtilis
# Assay: Antibacterial activity against Bacillus subtilis NCIM 2063 at 200 ug/disk after 24 hrs by agar disk diffusion method
# Type: functional
# Conditions: NCIM 2063, 24 h, read-out: IZ
# Procedure, shortened: (§1)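 Agar disc diffusion on nutrient agar plates pre-inoculated with each bacterium. Sterile 6 mm filter-paper discs were moistened with compound in DMSO at the stated per-disc amount. Plates were incubated at 37 °C, and the growth-inhibition zone diameter was read after 24 h. Each determination was run in triplicate, and the mean of three independent readings is reported.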
row,Compound,zone of inhibition at 200 µg/disc [mm]
1,Cc1ccc(S(=O)(=O)CC(C2C(=N)N(C)C(=O)N(C)C2=N)S(=O)(=O)c2ccc(C)cc2)cc1 (stereo not drawn),14
2,NC1=NN=C(N)C1C(CC(=O)c1ccccc1)C(=O)c1ccccc1 (stereo not drawn),31
3,CN1C(=N)C(C(CS(=O)(=O)c2ccccc2)S(=O)(=O)c2ccccc2)C(=N)N(C)C1=O (stereo not drawn),16

# Test system: Curvularia lunata
# Assay: Antifungal activity against Curvularia lunata NCIM 716 at 200 ug/disk after 48 hrs by agar disk diffusion method
# Type: functional
# Conditions: NCIM 716, 48 h, read-out: IZ
# Procedure, shortened: (§2)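 Fungal disc diffusion on nutrient agar plates pre-inoculated with each fungus. 6 mm sterile paper discs carried the compound in DMSO at the stated amount per disc. Plates were held at 37 °C, and inhibition-zone diameter was measured after 48 h. Values are the mean of three independent triplicate readings.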
row,Compound,zone of inhibition at 200 µg/disc [mm]
1,Cc1ccc(S(=O)(=O)CC(C2C(=N)N(C)C(=O)N(C)C2=N)S(=O)(=O)c2ccc(C)cc2)cc1 (stereo not drawn),16
2,NC1=NN=C(N)C1C(CC(=O)c1ccccc1)C(=O)c1ccccc1 (stereo not drawn),32
3,CN1C(=N)C(C(CS(=O)(=O)c2ccccc2)S(=O)(=O)c2ccccc2)C(=N)N(C)C1=O (stereo not drawn),20

# Test system: Radical scavenging activity
# Assay: Antioxidant activity assessed as DPPH free radical scavenging activity at 100 uM after 20 mins
# Type: functional
# Conditions: not given
# Procedure, shortened: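 DPPH scavenging: compound solutions were added to DPPH in dioxane/ethanol and kept at ambient temperature for 20 min. Absorbance was read at 517 nm. The test–control difference was expressed as percent DPPH radical scavenging.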
row,Compound,inhibition [%]
1,Cc1ccc(S(=O)(=O)CC(C2C(=N)N(C)C(=O)N(C)C2=N)S(=O)(=O)c2ccc(C)cc2)cc1 (stereo not drawn),24.8
2,NC1=NN=C(N)C1C(CC(=O)c1ccccc1)C(=O)c1ccccc1 (stereo not drawn),73.7
3,CN1C(=N)C(C(CS(=O)(=O)c2ccccc2)S(=O)(=O)c2ccccc2)C(=N)N(C)C1=O (stereo not drawn),27.7

# Test system: Fusarium solani
# Assay: Antifungal activity against Fusarium solani NCIM 1330 at 200 ug/disk after 48 hrs by agar disk diffusion method
# Type: functional
# Conditions: NCIM 1330, 48 h, read-out: IZ
# Procedure, shortened: as §2
row,Compound,zone of inhibition at 200 µg/disc [mm]
1,Cc1ccc(S(=O)(=O)CC(C2C(=N)N(C)C(=O)N(C)C2=N)S(=O)(=O)c2ccc(C)cc2)cc1 (stereo not drawn),14
2,NC1=NN=C(N)C1C(CC(=O)c1ccccc1)C(=O)c1ccccc1 (stereo not drawn),33
3,CN1C(=N)C(C(CS(=O)(=O)c2ccccc2)S(=O)(=O)c2ccccc2)C(=N)N(C)C1=O (stereo not drawn),16

# Test system: Aspergillus niger
# Assay: Antifungal activity against Aspergillus niger NCIM 596 at 200 ug/disk after 48 hrs by agar disk diffusion method
# Type: functional
# Conditions: NCIM 596, 48 h, read-out: IZ
# Procedure, shortened: as §2
row,Compound,zone of inhibition at 200 µg/disc [mm]
1,Cc1ccc(S(=O)(=O)CC(C2C(=N)N(C)C(=O)N(C)C2=N)S(=O)(=O)c2ccc(C)cc2)cc1 (stereo not drawn),13
2,NC1=NN=C(N)C1C(CC(=O)c1ccccc1)C(=O)c1ccccc1 (stereo not drawn),30
3,CN1C(=N)C(C(CS(=O)(=O)c2ccccc2)S(=O)(=O)c2ccccc2)C(=N)N(C)C1=O (stereo not drawn),16

# Test system: Bacillus subtilis
# Assay: Antibacterial activity against Bacillus subtilis NCIM 2063 at 100 ug/disk after 24 hrs by agar disk diffusion method
# Type: functional
# Conditions: NCIM 2063, 24 h, read-out: IZ
# Procedure, shortened: as §1
row,Compound,zone of inhibition at 100 µg/disc [mm]
1,Cc1ccc(S(=O)(=O)CC(C2C(=N)N(C)C(=O)N(C)C2=N)S(=O)(=O)c2ccc(C)cc2)cc1 (stereo not drawn),12
2,NC1=NN=C(N)C1C(CC(=O)c1ccccc1)C(=O)c1ccccc1 (stereo not drawn),29
3,CN1C(=N)C(C(CS(=O)(=O)c2ccccc2)S(=O)(=O)c2ccccc2)C(=N)N(C)C1=O (stereo not drawn),14

# Test system: Klebsiella pneumoniae
# Assay: Antibacterial activity against Klebsiella pneumoniae NCIM 2957 at 200 ug/disk after 24 hrs by agar disk diffusion method
# Type: functional
# Conditions: NCIM 2957, 24 h, read-out: IZ
# Procedure, shortened: as §1
row,Compound,zone of inhibition at 200 µg/disc [mm]
1,Cc1ccc(S(=O)(=O)CC(C2C(=N)N(C)C(=O)N(C)C2=N)S(=O)(=O)c2ccc(C)cc2)cc1 (stereo not drawn),11
2,NC1=NN=C(N)C1C(CC(=O)c1ccccc1)C(=O)c1ccccc1 (stereo not drawn),29
3,CN1C(=N)C(C(CS(=O)(=O)c2ccccc2)S(=O)(=O)c2ccccc2)C(=N)N(C)C1=O (stereo not drawn),12

# Test system: Staphylococcus aureus
# Assay: Antibacterial activity against Staphylococcus aureus NCIM 5021 at 200 ug/disk after 24 hrs by agar disk diffusion method
# Type: functional
# Conditions: NCIM 5021, 24 h, read-out: IZ
# Procedure, shortened: as §1
row,Compound,zone of inhibition at 200 µg/disc [mm]
1,Cc1ccc(S(=O)(=O)CC(C2C(=N)N(C)C(=O)N(C)C2=N)S(=O)(=O)c2ccc(C)cc2)cc1 (stereo not drawn),13
2,NC1=NN=C(N)C1C(CC(=O)c1ccccc1)C(=O)c1ccccc1 (stereo not drawn),30
3,CN1C(=N)C(C(CS(=O)(=O)c2ccccc2)S(=O)(=O)c2ccccc2)C(=N)N(C)C1=O (stereo not drawn),15

# Test system: not listed separately
# Assay: Antioxidant activity assessed as nitric oxide production at 100 uM after 120 mins by Griess reagent method
# Type: functional
# Conditions: not given
# Procedure, shortened: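 Nitric oxide assay with Griess read-out. At intervals, 0.5 ml of incubation solution was mixed with 0.5 ml Griess reagent (1% sulfanilamide, 0.1% N-naphthylethylenediamine dihydrochloride, 2% o-phosphoric acid in water). The control received an equal amount of solvent and was handled identically.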
row,Compound,inhibition [%]
1,Cc1ccc(S(=O)(=O)CC(C2C(=N)N(C)C(=O)N(C)C2=N)S(=O)(=O)c2ccc(C)cc2)cc1 (stereo not drawn),24.6
2,NC1=NN=C(N)C1C(CC(=O)c1ccccc1)C(=O)c1ccccc1 (stereo not drawn),71.7
3,CN1C(=N)C(C(CS(=O)(=O)c2ccccc2)S(=O)(=O)c2ccccc2)C(=N)N(C)C1=O (stereo not drawn),26.9

# Test system: Staphylococcus aureus
# Assay: Antibacterial activity against Staphylococcus aureus NCIM 5021 at 100 ug/disk after 24 hrs by agar disk diffusion method
# Type: functional
# Conditions: NCIM 5021, 24 h, read-out: IZ
# Procedure, shortened: as §1
row,Compound,zone of inhibition at 100 µg/disc [mm]
1,Cc1ccc(S(=O)(=O)CC(C2C(=N)N(C)C(=O)N(C)C2=N)S(=O)(=O)c2ccc(C)cc2)cc1 (stereo not drawn),11
2,NC1=NN=C(N)C1C(CC(=O)c1ccccc1)C(=O)c1ccccc1 (stereo not drawn),27
3,CN1C(=N)C(C(CS(=O)(=O)c2ccccc2)S(=O)(=O)c2ccccc2)C(=N)N(C)C1=O (stereo not drawn),13

# Test system: Proteus vulgaris
# Assay: Antibacterial activity against Proteus vulgaris NCIM 2027 at 200 ug/disk after 24 hrs by agar disk diffusion method
# Type: functional
# Conditions: NCIM 2027, 24 h, read-out: IZ
# Procedure, shortened: as §1
row,Compound,zone of inhibition at 200 µg/disc [mm]
1,Cc1ccc(S(=O)(=O)CC(C2C(=N)N(C)C(=O)N(C)C2=N)S(=O)(=O)c2ccc(C)cc2)cc1 (stereo not drawn),10
2,NC1=NN=C(N)C1C(CC(=O)c1ccccc1)C(=O)c1ccccc1 (stereo not drawn),26
3,CN1C(=N)C(C(CS(=O)(=O)c2ccccc2)S(=O)(=O)c2ccccc2)C(=N)N(C)C1=O (stereo not drawn),12

# Test system: Fusarium solani
# Assay: Antifungal activity against Fusarium solani NCIM 1330 at 100 ug/disk after 48 hrs by agar disk diffusion method
# Type: functional
# Conditions: NCIM 1330, 48 h, read-out: IZ
# Procedure, shortened: as §2
row,Compound,zone of inhibition at 100 µg/disc [mm]
1,Cc1ccc(S(=O)(=O)CC(C2C(=N)N(C)C(=O)N(C)C2=N)S(=O)(=O)c2ccc(C)cc2)cc1 (stereo not drawn),11
2,NC1=NN=C(N)C1C(CC(=O)c1ccccc1)C(=O)c1ccccc1 (stereo not drawn),31
3,CN1C(=N)C(C(CS(=O)(=O)c2ccccc2)S(=O)(=O)c2ccccc2)C(=N)N(C)C1=O (stereo not drawn),13

# Test system: Klebsiella pneumoniae
# Assay: Antibacterial activity against Klebsiella pneumoniae NCIM 2957 at 100 ug/disk after 24 hrs by agar disk diffusion method
# Type: functional
# Conditions: NCIM 2957, 24 h, read-out: IZ
# Procedure, shortened: as §1
row,Compound,zone of inhibition at 100 µg/disc [mm]
1,Cc1ccc(S(=O)(=O)CC(C2C(=N)N(C)C(=O)N(C)C2=N)S(=O)(=O)c2ccc(C)cc2)cc1 (stereo not drawn),9
2,NC1=NN=C(N)C1C(CC(=O)c1ccccc1)C(=O)c1ccccc1 (stereo not drawn),27
3,CN1C(=N)C(C(CS(=O)(=O)c2ccccc2)S(=O)(=O)c2ccccc2)C(=N)N(C)C1=O (stereo not drawn),9

# Test system: Proteus vulgaris
# Assay: Antibacterial activity against Proteus vulgaris NCIM 2027 at 100 ug/disk after 24 hrs by agar disk diffusion method
# Type: functional
# Conditions: NCIM 2027, 24 h, read-out: IZ
# Procedure, shortened: as §1
row,Compound,zone of inhibition at 100 µg/disc [mm]
1,Cc1ccc(S(=O)(=O)CC(C2C(=N)N(C)C(=O)N(C)C2=N)S(=O)(=O)c2ccc(C)cc2)cc1 (stereo not drawn),8
2,NC1=NN=C(N)C1C(CC(=O)c1ccccc1)C(=O)c1ccccc1 (stereo not drawn),23
3,CN1C(=N)C(C(CS(=O)(=O)c2ccccc2)S(=O)(=O)c2ccccc2)C(=N)N(C)C1=O (stereo not drawn),10

# Test system: Curvularia lunata
# Assay: Antifungal activity against Curvularia lunata NCIM 716 at 100 ug/disk after 48 hrs by agar disk diffusion method
# Type: functional
# Conditions: NCIM 716, 48 h, read-out: IZ
# Procedure, shortened: as §2
row,Compound,zone of inhibition at 100 µg/disc [mm]
1,Cc1ccc(S(=O)(=O)CC(C2C(=N)N(C)C(=O)N(C)C2=N)S(=O)(=O)c2ccc(C)cc2)cc1 (stereo not drawn),13
2,NC1=NN=C(N)C1C(CC(=O)c1ccccc1)C(=O)c1ccccc1 (stereo not drawn),30
3,CN1C(=N)C(C(CS(=O)(=O)c2ccccc2)S(=O)(=O)c2ccccc2)C(=N)N(C)C1=O (stereo not drawn),16

# Test system: Aspergillus niger
# Assay: Antifungal activity against Aspergillus niger NCIM 596 at 100 ug/disk after 48 hrs by agar disk diffusion method
# Type: functional
# Conditions: NCIM 596, 48 h, read-out: IZ
# Procedure, shortened: as §2
row,Compound,zone of inhibition at 100 µg/disc [mm]
1,Cc1ccc(S(=O)(=O)CC(C2C(=N)N(C)C(=O)N(C)C2=N)S(=O)(=O)c2ccc(C)cc2)cc1 (stereo not drawn),10
2,NC1=NN=C(N)C1C(CC(=O)c1ccccc1)C(=O)c1ccccc1 (stereo not drawn),29
3,CN1C(=N)C(C(CS(=O)(=O)c2ccccc2)S(=O)(=O)c2ccccc2)C(=N)N(C)C1=O (stereo not drawn),14
